Test results reported in ChEMBL document CHEMBL1155210, “The discovery of tertiary-amine LXR agonists with potent cholesterol efflux activity in macrophages” (Bioorg Med Chem Lett, 2009).

Legend:
[1] = molecular target: T1, Oxysterols receptor LXR-alpha (Homo sapiens, UniProt Q13133); assay: Agonist activity at human LXRalpha assessed as association of SRC1 to LXRalpha ligand binding domain by FRET based cell-free ligand sensing assay
T1 sequence (Q13133 whole entry): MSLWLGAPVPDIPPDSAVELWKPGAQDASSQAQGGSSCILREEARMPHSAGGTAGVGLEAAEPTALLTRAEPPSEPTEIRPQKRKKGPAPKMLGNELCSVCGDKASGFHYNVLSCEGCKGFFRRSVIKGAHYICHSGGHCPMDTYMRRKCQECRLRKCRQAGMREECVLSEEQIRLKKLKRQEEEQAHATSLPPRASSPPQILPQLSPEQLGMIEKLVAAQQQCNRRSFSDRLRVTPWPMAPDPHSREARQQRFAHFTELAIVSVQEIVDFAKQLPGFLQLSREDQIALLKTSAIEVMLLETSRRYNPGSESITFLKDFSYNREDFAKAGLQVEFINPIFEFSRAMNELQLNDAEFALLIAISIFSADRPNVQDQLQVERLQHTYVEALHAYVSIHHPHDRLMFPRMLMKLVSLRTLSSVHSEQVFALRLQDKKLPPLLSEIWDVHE
How it was run: (§1)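 Cell-free FRET ligand-sensing assay measuring ligand-dependent recruitment of a 24-amino-acid steroid receptor coactivator 1 (SRC1) fragment to the LXR ligand-binding domain. Percent efficacy is expressed against the maximal agonist response of the reference agonist. Values are means of at least two experiments, standard deviation ≤10%.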

[2] = molecular target: T2, Oxysterols receptor LXR-beta (Homo sapiens, UniProt P55055); assay: Agonist activity at human LXRbeta assessed as association of SRC1 to LXRbeta ligand binding domain by FRET based cell-free ligand sensing assay; how it was run: as §1
T2 sequence (P55055 whole entry): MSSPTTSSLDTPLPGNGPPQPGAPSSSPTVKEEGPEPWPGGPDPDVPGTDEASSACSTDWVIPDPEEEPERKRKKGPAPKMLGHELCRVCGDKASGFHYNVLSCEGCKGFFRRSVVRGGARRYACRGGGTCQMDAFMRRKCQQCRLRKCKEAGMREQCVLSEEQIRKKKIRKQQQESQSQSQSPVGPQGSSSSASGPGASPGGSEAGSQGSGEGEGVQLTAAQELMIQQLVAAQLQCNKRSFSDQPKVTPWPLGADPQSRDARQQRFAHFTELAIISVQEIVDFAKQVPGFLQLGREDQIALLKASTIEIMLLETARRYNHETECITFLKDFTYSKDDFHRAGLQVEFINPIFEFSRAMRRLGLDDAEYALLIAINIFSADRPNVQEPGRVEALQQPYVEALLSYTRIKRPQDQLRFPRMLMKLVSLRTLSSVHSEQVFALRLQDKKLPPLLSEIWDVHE

[3] = tested on: RAW264.7; assay: Induction of [3H]cholesterol efflux in mouse RAW264.7 cells loaded with acetylated-LDL after 24 hrs; assay type: functional, cell-based
How it was run: (§2)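 Mouse RAW 264.7 macrophages were grown overnight, then loaded for 24 h with acetylated LDL (final 50 µg/mL) plus 3H-cholesterol (5 µCi/mL). Cells were washed and held 24 h in serum-free, phenol red-free medium with 1% fatty acid-free BSA and compound in DMSO. Efflux then ran 24 h into medium with 0.1% BSA, 5 µg/mL apoA-I and fresh compound. Filtered medium and NaOH cell lysate were counted by scintillation.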

[4] = molecular target: Oxysterols receptor LXR-beta (Homo sapiens) (UniProt P55055); assay: Agonist activity at human LXRbeta assessed as association of SRC1 to LXRbeta ligand binding domain by FRET based cell-free ligand sensing assay relative to 2-(3-(3-((2-chloro-3-(trifluoromethyl)benzyl)(2,2-diphenylethyl)amino)propoxy)phenyl)acetic acid; set-up: concentration or dose not given beside the values
[5] = molecular target: T3, Oxysterols receptor LXR-alpha (Homo sapiens) (UniProt Q13133); assay: Agonist activity at human LXRalpha assessed as association of SRC1 to LXRalpha ligand binding domain by FRET based cell-free ligand sensing assay relative 2-(3-(3-((2-chloro-3-(trifluoromethyl)benzyl)(2,2-diphenylethyl)amino)propoxy)phenyl)acetic acid; how it was run: as §1
T3 sequence (whole entry): T1 sequence (Q13133 whole entry)

[6] = tested on: Macrophage; assay: Increase in ABCA1 gene expression in human primary macrophages; assay type: functional, cell-based
[7] = tested on: Macrophage; assay: Increase in ABCG1 gene expression in human primary macrophages at 30 nM relative to control; assay type: functional
[8] = tested on: Macrophage; assay: Increase in ABCA1 gene expression in human primary macrophages at 30 nM relative to control; assay type: functional
[9] = tested on: Macrophage; assay: Increase in SREBP1 gene expression in human primary macrophages at 100 nM relative to control; assay type: functional
[10] = tested on: Macrophage; assay: Increase in ABCG1 gene expression in human primary macrophages; assay type: functional, cell-based
[11] = tested on: Macrophage; assay: Increase in ABCG1 gene expression in human primary macrophages at 100 nM relative to control; assay type: functional
[12] = tested on: Macrophage; assay: Increase in ABCA1 gene expression in human primary macrophages at 100 nM relative to control; assay type: functional
[13] = tested on: RAW264.7; assay: Induction of [3H]cholesterol efflux in mouse RAW264.7 cells loaded with acetylated-LDL after 24 hrs relative to 2-(3-(3-((2-chloro-3-(trifluoromethyl)benzyl)(2,2-diphenylethyl)amino)propoxy)phenyl)acetic acid; assay type: functional; how it was run: as §2
[14] = molecular target: T4, Nuclear receptor subfamily 1 group I member 2 (Homo sapiens, UniProt O75469); assay: Binding affinity to PXR by scintillation proximity binding assay
T4 sequence (O75469 whole entry): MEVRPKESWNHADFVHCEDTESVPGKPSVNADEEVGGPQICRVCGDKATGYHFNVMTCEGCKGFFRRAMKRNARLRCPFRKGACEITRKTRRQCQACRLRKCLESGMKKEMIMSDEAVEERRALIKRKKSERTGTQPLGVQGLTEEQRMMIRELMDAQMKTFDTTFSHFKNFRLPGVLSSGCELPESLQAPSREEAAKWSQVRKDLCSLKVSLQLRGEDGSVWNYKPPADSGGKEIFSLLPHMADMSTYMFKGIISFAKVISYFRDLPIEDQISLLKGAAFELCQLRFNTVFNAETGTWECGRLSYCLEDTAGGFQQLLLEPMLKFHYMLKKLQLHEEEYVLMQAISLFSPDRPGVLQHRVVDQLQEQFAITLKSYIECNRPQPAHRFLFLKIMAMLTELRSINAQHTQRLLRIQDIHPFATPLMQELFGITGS

[15] = Volume of distribution at steady state in Sprague-Dawley rat at 2.6 mg/kg, iv; assay type: ADME, organism-based; set-up: dose 2.6 mg/kg, route intravenous; conditions: in vivo, read-out: Vdss
[16] = Cmax in Sprague-Dawley rat at 2.6 mg/kg, iv; assay type: ADME, organism-based; set-up: dose 2.6 mg/kg, route intravenous; conditions: in vivo
[17] = Half life in Sprague-Dawley rat at 2.6 mg/kg, iv; assay type: ADME, organism-based; set-up: dose 2.6 mg/kg, route intravenous; conditions: in vivo
[18] = Oral bioavailability in Sprague-Dawley rat at 4.5 mg/kg; assay type: ADME, organism-based; conditions: in vivo
How it was run: (§3)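 Pharmacokinetics were measured after an intravenous dose of 2.6 mg/kg and an oral dose of 4.5 mg/kg. Oral half-life and oral bioavailability (F%) are reported as mean ± deviation.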

[19] = Half life in Sprague-Dawley rat at 4.5 mg/kg, po; assay type: ADME, organism-based; set-up: dose 4.5 mg/kg, route oral; conditions: in vivo; how it was run: as §3
[20] = Plasma clearance in Sprague-Dawley rat at 2.6 mg/kg, iv; assay type: ADME, organism-based; set-up: dose 2.6 mg/kg, route intravenous

SMILES | EC50 [1] [nM] | EC50 [2] [nM] | EC50 [3] [nM] | Activity [4] [%] | Activity [5] [%] | Ki [14] [nM] | Vd [15] [L/kg] | Cmax [16] [ng/mL] | half-life [17] [h] | bioavailability [18] [%] | half-life [19] [h] | clearance [20] [mL/min/kg] | Activity [6] | fold change (FC) [7] | fold change (FC) [8] | fold change (FC) [9] | Activity [10] | fold change (FC) [11] | fold change (FC) [12] | fold change (FC) [13]
C[C@@H](COc1cccc(CC(=O)O)c1)CN(Cc1cccc(C(F)(F)F)c1Cl)CC(c1ccccc1)c1ccccc1 | 280 | 86 | 76 | 70 | 67 | – | – | – | – | – | – | – | – | – | – | – | – | – | – | –
C[C@@H](CCN(Cc1cccc(C(F)(F)F)c1Cl)CC(c1ccccc1)c1ccccc1)Oc1cccc(CC(=O)O)c1 | 365 | 145 | – | 59 | 39 | – | – | – | – | – | – | – | – | – | – | – | – | – | – | –
O=C(O)Cc1cccc(OCCCN(Cc2cccc(C(F)(F)F)c2Cl)CC(c2ccccc2)c2ccccc2)c1 | 200 | – | 29 | – | – | 2000 | – | – | – | – | – | – | Dose-dependent effect | 3.2 | 2 | 4.1 | Dose-dependent effect | 5.4 | 3.1 | –
C[C@@H](CCOc1cccc(CC(=O)O)c1)N(Cc1cccc(C(F)(F)F)c1Cl)CC(c1ccccc1)c1ccccc1 | 211 | 87 | 54 | 80 | 91 | – | – | – | – | – | – | – | – | – | – | – | – | – | – | –
CCC(CC)(C(=O)O)c1cccc(OCCCN(Cc2cccc(C(F)(F)F)c2Cl)CC(c2ccccc2)c2ccccc2)c1 | 380 | 174 | – | 68 | 69 | – | – | – | – | – | – | – | – | – | – | – | – | – | – | –
O=C(O)Cc1ccc2cc(CCN(Cc3cccc(C(F)(F)F)c3Cl)CC(c3ccccc3)c3ccccc3)oc2c1 | 331 | 63 | – | 75 | 53 | – | – | – | – | – | – | – | – | – | – | – | – | – | – | –
O=C(O)Cc1ccc2oc(CCN(Cc3cccc(C(F)(F)F)c3Cl)CC(c3ccccc3)c3ccccc3)cc2c1 | 305 | 145 | – | 26 | 20 | – | – | – | – | – | – | – | – | – | – | – | – | – | – | –

Further lines, with some results ahead:

EC50 [1] [nM] | EC50 [2] [nM] | EC50 [3] [nM] | Activity [4] [%] | Activity [5] [%] | Ki [14] [nM] | Vd [15] [L/kg] | Cmax [16] [ng/mL] | half-life [17] [h] | bioavailability [18] [%] | half-life [19] [h] | clearance [20] [mL/min/kg] | SMILES | Activity [6] | fold change (FC) [7] | fold change (FC) [8] | fold change (FC) [9] | Activity [10] | fold change (FC) [11] | fold change (FC) [12] | fold change (FC) [13]
43 | 15 | 7 | 95 | 100 | – | – | – | – | – | – | – | CC(C)(C(=O)O)c1cccc(OCCCN(Cc2cccc(C(F)(F)F)c2Cl)CC(c2ccccc2)c2ccccc2)c1 | Dose-dependent effect | 7.5 | 3 | 5.8 | Dose-dependent effect | 11.2 | 4 | 2
200 | 41 | 34 | 76 | 78 | > 10000 | – | – | – | – | – | – | C[C@H](CCN(Cc1cccc(C(F)(F)F)c1Cl)CC(c1ccccc1)c1ccccc1)Oc1cccc(CC(=O)O)c1 | – | – | – | – | – | – | – | –
9 | 11 | < 3 | 100 | 100 | – | – | – | – | – | – | – | C[C@H](CCOc1cccc(C(C)(C)C(=O)O)c1)N(Cc1cccc(C(F)(F)F)c1Cl)CC(c1ccccc1)c1ccccc1 | – | – | – | – | – | – | – | 2
56 | 26 | 18 | 100 | 100 | – | – | – | – | – | – | – | O=C(O)C1CCCc2c(OCCCN(Cc3cccc(C(F)(F)F)c3Cl)CC(c3ccccc3)c3ccccc3)cccc21 (racemic) | Dose-dependent effect | 2 | 1.4 | 2.6 | Dose-dependent effect | 3.6 | 2.6 | 2
74 | 25 | 17 | 89 | 100 | > 10000 | 1.9 | 2130 | 1.82 | 71 | 2.4 | 23.7 | C[C@H](CCOc1cccc(CC(=O)O)c1)N(Cc1cccc(C(F)(F)F)c1Cl)CC(c1ccccc1)c1ccccc1 [ABEQUOLIXRON] | Dose-dependent effect | 4.2 | 3.6 | 5.5 | Dose-dependent effect | 8 | 6.3 | 2
46 | 15 | 15 | 90 | 100 | – | – | – | – | – | – | – | CC(C(=O)O)c1cccc(OCCCN(Cc2cccc(C(F)(F)F)c2Cl)CC(c2ccccc2)c2ccccc2)c1 (stereo not given) | – | – | – | – | – | – | – | 2
